Test results: ChEMBL document CHEMBL1269004, “Synthesis of a 6-methyl-7-deaza analogue of adenosine that potently inhibits replication of polio and dengue viruses” (J Med Chem, 2010)
The source made the active and inactive calls. The calls are words filed in the database; no cut-off is given here.

How the values were obtained:
[1] = Cytotoxicity against human HeLaS3 cells after 48 hrs by celltiter-glo assay; assay type: cell-based; conditions: HeLa S3, 48 h
Procedure, shortened: (§1)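 HeLa S3 cells (4 × 10^3/well, plated 24 h before) exposed to a nucleoside concentration series at 37 °C, final 0.1% DMSO, for 7, 24 or 48 h. Cells PBS-washed; viability read as ATP-dependent luminescence (CellTiter-Glo) after 10 min at 22 °C. IC50 from a four-parameter fit of luminescence vs concentration.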

[2] = Cytotoxicity against human HeLaS3 cells after 7 hrs by celltiter-glo assay; assay type: cell-based; conditions: HeLa S3, 7 h; procedure, shortened: as §1
[3] = Cytotoxicity against human HeLaS3 cells after 24 hrs by celltiter-glo assay; assay type: cell-based; conditions: HeLa S3, 24 h; procedure, shortened: as §1
Enterovirus C [4] = assay: Antiviral activity against Poliovirus infected in human HeLaS3 cells assessed as inhibition of viral replication treated 1 hr before infection measured after 2 days; assay type: functional, organism-based; conditions: HeLa S3
Procedure, shortened: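 HeLa S3 cells (1 × 10^5, plated 1 day prior) pretreated 1 h at 37 °C with nucleoside in 0.1% DMSO media, then infected with 1 × 10^6 PFU PV in PBS for 15 min at room temperature. Refed with nucleoside-containing media and infected 6 h at 37 °C. Cell-associated virus released by 3 freeze-thaw cycles and titered by plaque assay on HeLa S3 under 1% agarose for 2 days, with crystal violet stain. IC50 from a four-parameter fit.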

dengue virus type 2 [5] = assay: Antiviral activity against Dengue virus type 2 in BHK-21 cells assessed as inhibition of viral replication after 24 hrs by luciferase assay; assay type: functional, organism-based; conditions: BHK-21, 24 h
Procedure, shortened: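 BHK-21 cells stably carrying a luciferase DENV2 replicon, grown in DMEM/F-12 with 10% FBS. Seeded 24 h ahead, then exposed for 24 h to a nucleoside concentration series in media with 1% DMSO. Cells PBS-washed and lysed; luciferase luminescence read on the lysate.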

[6] = Cytotoxicity against human HeLaS3 cells at 100 uM after 24 hrs by celltiter-glo assay; assay type: cell-based; conditions: HeLa S3, 24 h
Procedure, shortened: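 HeLa S3 cells (4 × 10^3/well) treated 24 h at 37 °C in 0.1% DMSO. Viability measured as ATP luminescence (CellTiter-Glo) after PBS wash, read after 10 min at 22 °C, and reported as % viable cells.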

dengue virus type 2 [7] = assay: Antiviral activity against Dengue virus type 2 in Vero cells assessed as inhibition of viral RNA replication […] by RT-PCR analysis; assay type: functional, organism-based
dengue virus type 2 [8] = assay: Antiviral activity against Dengue virus type 2 in Vero cells assessed as inhibition of viral replication after 6 days using neutral red dye by plaque assay; assay type: functional, organism-based; conditions: 144 h
Procedure, shortened: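 Cells infected with DENV2, then treated for 24 h at 37 °C with a concentration series in 1% DMSO media. Supernatant overlaid with 0.9% low-melting agarose in EMEM/0.5% FBS for 6 days at 37 °C, then a second agarose layer with 0.015% neutral red added overnight. Plaques counted as PFU/ml; IC50 from a four-parameter fit of titer vs concentration.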

Enterovirus C [9] = assay: Activity at Poliovirus RNA-dependent RNA polymerase assessed as incorporation into opposite uracil and cytosine of viral RNA by denaturing PAGE analysis
Procedure, shortened: (§2)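 Pre-assembled PV 3Dpol–sym/sub primer/template (32P end-labelled) complex formed for 3 min at 30 °C. Reaction at 30 °C in 50 mM HEPES pH 7.5 with 10 mM 2-mercaptoethanol, 5 mM MgCl2, 1 µM 3Dpol, 0.5 µM duplex RNA and 0.5 mM NTP, started by adding nucleotide. Stopped at 1, 5 or 10 min, run on denaturing PAGE, phosphorimaged, and expressed as % incorporation relative to the natural NTP.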

Enterovirus C [10] = assay: Activity at Poliovirus RNA-dependent RNA polymerase assessed as incorporation into opposite cytosine of viral RNA after 30 mins by denaturing PAGE analysis
[11] = Binding affinity to Poliovirus RNA-dependent RNA polymerase; set-up: species or system Enterovirus C; conditions: read-out: Kd(app)
Enterovirus C [12] = assay: Activity at Poliovirus RNA-dependent RNA polymerase assessed as incorporation into opposite adenine and guanine of viral RNA by denaturing PAGE analysis; procedure, shortened: as §2

Structure (SMILES) | IC50 [1] | IC50 [2] | IC50 [3] | IC50 (Enterovirus C [4]) | IC50 (dengue virus type 2 [5]) | Kd [11] | further results
Cc1ncnc2c1ncn2[C@@H]1O[C@H](CO)[C@@H](O)[C@H]1O | 2.2 µM | 17.7 µM | 6.68 µM | 1.01 µM | 5.46 µM |  | 
Cc1ncnc2c1ccn2[C@@H]1O[C@H](CO)[C@@H](O)[C@H]1O | 0.224 µM | > 100 µM |  | 0.011 µM | 0.877 µM |  | IC50 [6]: 0.986 µM; IC50 (dengue virus type 2 [7]): 0.039 µM; IC50 (dengue virus type 2 [8]): 0.062 µM
COC[C@H]1O[C@@H](n2ccc3c(C)ncnc32)[C@H](O)[C@@H]1O | > 100 µM | > 100 µM | > 100 µM | > 10 µM | > 10 µM |  | 
Cc1ncnc2c1ncn2[C@@H]1O[C@H](COP(=O)(O)OP(=O)(O)OP(=O)(O)O)[C@@H](O)[C@H]1O |  |  |  |  |  | 170 µM | Activity (Enterovirus C [9]): Active; Activity (Enterovirus C [10]): 40%; Activity (Enterovirus C [12]): inactive
Cc1nccc2c1ncn2[C@@H]1O[C@H](CO)[C@@H](O)[C@H]1O | > 100 µM | > 100 µM | > 100 µM | > 10 µM | > 10 µM |  | 
NC(=O)c1ncn([C@@H]2O[C@H](COP(=O)(O)OP(=O)(O)OP(=O)(O)O)[C@@H](O)[C@H]2O)n1 [RTP] |  |  |  |  |  | 496 µM | 
Cc1ccnc2c1ncn2[C@@H]1O[C@H](CO)[C@@H](O)[C@H]1O | > 10 µM | > 100 µM | > 100 µM | > 10 µM | > 10 µM |  | 
Nc1ncnc2c1ncn2[C@@H]1O[C@H](COP(=O)(O)OP(=O)(O)OP(=O)(O)O)[C@@H](O)[C@H]1O [ADENOSINE TRIPHOSPHATE] |  |  |  |  |  | 134 µM | 
Cc1ncnc2c1ccn2[C@@H]1O[C@H](COP(=O)(O)OP(=O)(O)OP(=O)(O)O)[C@@H](O)[C@H]1O |  |  |  |  |  | 120 µM | Activity (Enterovirus C [9]): Active; Activity (Enterovirus C [10]): 60%; Activity (Enterovirus C [12]): inactive
Nc1ncnc2c1ccn2[C@@H]1O[C@H](CO)[C@@H](O)[C@H]1O [TUBERCIDIN] | 0.4 µM | 1.44 µM | 0.819 µM | 0.03 µM |  |  | 
